From ChEMBL document CHEMBL5661972, “In vitro biological activity of a novel small-molecule inhibitor of polo-like kinase 1” (Mol Cancer Ther, 2007)
Active and inactive are the calls of the source. The calls are words filed in the database; no cut-off is given here.

How the values were obtained:
[1] = tested on: NCI-H460; assay: Antiproliferative activity against human NCI-H460 cells assessed as outgrowth of cells at 0.37 micromol/L incubated for 72 hrs; format: functional, cell-based; conditions: dose 0.37 µmol/L
Summary of the method: (§1)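 HDF seeded at 1,300 and H460 at 600 per well in 96-well plates. After 24 h, exposed to vehicle (0.3% DMSO) or compound at 0.37–30 μmol/L for 72 h. Wells were then washed with PBS and refed with drug-free medium containing gentamicin. Regrowth was followed by methylene blue staining at set time points over 13 days in total.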

[2] = tested on: NHDF; assay: Induction of cell cycle arrest in human HDF cells assessed as accumulation of cells at Sub-2N phase at 3 micromol/L incubated for 48 hrs by propidium iodide staining based flow cytometry analysis (reference value: 0.5 %); format: toxicity; conditions: 3 µM, dose 3 µmol/L
Summary of the method: (§2)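 Cells seeded in six-well plates at densities that keep them in log growth (HDF 120,000, 60,000 or 30,000; H460 100,000, 50,000 or 25,000 per well for 24, 48 or 72 h). Treated with 1 or 3 μmol/L. Floating and adherent cells collected, ethanol-fixed, permeabilized with Triton X-100 and stained with propidium iodide. DNA content read by flow cytometry as % singlet cells.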

[3] = tested on: NCI-H460; assay: Induction of cell cycle arrest in human NCI-H460 cells assessed as accumulation of cells at G2-M phase at 3 micromol/L incubated for 48 hrs by propidium iodide staining based flow cytometry analysis (reference value: 22.5 %); format: functional; conditions: dose 3 µmol/L, at 3 µM
[4] = tested on: NCI-H460; assay: Induction of cell cycle arrest in human NCI-H460 cells assessed as accumulation of cells at Sub-2N phase at 3 micromol/L incubated for 24 hrs by propidium iodide staining based flow cytometry analysis (reference value: 4.0 %); format: functional; conditions: dose 3 µmol/L, at 3 µM
[5] = tested on: NHDF; assay: Induction of cell cycle arrest in human HDF cells assessed as accumulation of cells at G2-M phase at 1 micromol/L incubated for 24 hrs by propidium iodide staining based flow cytometry analysis (reference value: 22.6 %); format: toxicity; conditions: 1 µM, dose 1 µmol/L; summary of the method: as §2
[6] = tested on: NCI-H460; assay: Induction of cell cycle arrest in human NCI-H460 cells assessed as accumulation of cells at G1 phase at 3 micromol/L incubated for 24 hrs by propidium iodide staining based flow cytometry analysis (reference value: 45.5 %); format: functional; conditions: dose 3 µmol/L, at 3 µM; summary of the method: as §2
[7] = tested on: NCI-H460; assay: Induction of cell cycle arrest in human NCI-H460 cells assessed as accumulation of cells at Sub-2N phase at 3 micromol/L incubated for 48 hrs by propidium iodide staining based flow cytometry analysis (reference value: 2.5 %); format: functional; conditions: dose 3 µmol/L, at 3 µM
[8] = tested on: NHDF; assay: Induction of cell cycle arrest in human HDF cells assessed as accumulation of cells at S phase at 3 micromol/L incubated for 48 hrs by propidium iodide staining based flow cytometry analysis (reference value: 4.7 %); format: toxicity; conditions: 3 µM, dose 3 µmol/L; summary of the method: as §2
[9] = tested on: NHDF; assay: Induction of cell cycle arrest in human HDF cells assessed as accumulation of cells at >4N phase at 1 micromol/L incubated for 72 hrs by propidium iodide staining based flow cytometry analysis (reference value: 1.4 %); format: toxicity; conditions: 1 µM, dose 1 µmol/L; summary of the method: as §2
[10] = tested on: NCI-H460; assay: Induction of cell cycle arrest in human NCI-H460 cells assessed as accumulation of cells at S phase at 3 micromol/L incubated for 72 hrs by propidium iodide staining based flow cytometry analysis (reference value: 17.8 %); format: functional; conditions: dose 3 µmol/L, at 3 µM
[11] = tested on: NCI-H460; assay: Induction of cell cycle arrest in human NCI-H460 cells assessed as accumulation of cells at >4N phase at 3 micromol/L incubated for 72 hrs by propidium iodide staining based flow cytometry analysis (reference value: 0.9 %); format: functional; conditions: dose 3 µmol/L, at 3 µM; summary of the method: as §2
[12] = tested on: NHDF; assay: Induction of cell cycle arrest in human HDF cells assessed as accumulation of cells at Sub-2N phase at 1 micromol/L incubated for 48 hrs by propidium iodide staining based flow cytometry analysis (reference value: 0.5 %); format: toxicity; conditions: 1 µM, dose 1 µmol/L; summary of the method: as §2
[13] = tested on: NHDF; assay: Induction of cell cycle arrest in human HDF cells assessed as accumulation of cells at G1 phase at 1 micromol/L incubated for 72 hrs by propidium iodide staining based flow cytometry analysis (reference value: 85.6 %); format: toxicity; conditions: 1 µM, dose 1 µmol/L; summary of the method: as §2
[14] = tested on: NCI-H460; assay: Induction of cell cycle arrest in human NCI-H460 cells assessed as accumulation of cells at G2-M phase at 3 micromol/L incubated for 72 hrs by propidium iodide staining based flow cytometry analysis (reference value: 18.2 %); format: functional; conditions: dose 3 µmol/L
[15] = tested on: MES-SA; assay: Antiproliferative activity against human MES-SA cells assessed as inhibition of cell growth; format: functional, cell-based
Summary of the method: (§3)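 Cells grown 3 days in 96-well plates, seeded so vehicle controls stay in log growth (MES-SA/DX5 7,000, MES-SA 6,000, HDF 5,000 per well). Exposed to 3-fold dilutions, 30–0.00152 μmol/L, in medium with 5% FBS, 50 μg/mL gentamicin and 0.3% (v/v) DMSO. HDF medium was low-glucose DMEM; MES-SA lines used McCoy's 5A.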

[16] = tested on: NHDF; assay: Induction of cell cycle arrest in human HDF cells assessed as accumulation of cells at >4N phase at 1 micromol/L incubated for 48 hrs by propidium iodide staining based flow cytometry analysis (reference value: 3.0 %); format: toxicity; conditions: 1 µM, dose 1 µmol/L; summary of the method: as §2
[17] = Selectivity ratio of IC50 for cytotoxicity against human HDF cells to IC50 for antiproliferative activity against human RKO cells; format: toxicity, cell-based; conditions: HDF cells versus RKO cells, read-out: Ratio IC50
[18] = tested on: NHDF; assay: Cytotoxicity against human HDF cells assessed as outgrowth of cells at 0.37 to 3.3 micromol/L incubated for 72 hrs by methylene blue staining based analysis; format: toxicity, cell-based; conditions: dose 0.37-3.3 µmol/L; summary of the method: as §1
[19] = tested on: NCI-H460; assay: Induction of cell cycle arrest in human NCI-H460 cells assessed as accumulation of cells at G2-M phase at 3 micromol/L incubated for 24 hrs by propidium iodide staining based flow cytometry analysis (reference value: 19.8 %); format: functional; conditions: dose 3 µmol/L, at 3 µM
[20] = molecular target: Proto-oncogene tyrosine-protein kinase Src (Homo sapiens, UniProt P12931); assay: Inhibition of c-src (unknown origin)
[21] = tested on: NHDF; assay: Induction of cell cycle arrest in human HDF cells assessed as accumulation of cells at >4N phase at 3 micromol/L incubated for 72 hrs by propidium iodide staining based flow cytometry analysis (reference value: 1.4 %); format: toxicity; conditions: 3 µM, dose 3 µmol/L; summary of the method: as §2
[22] = molecular target: Mitogen-activated protein kinase 11 (Homo sapiens, UniProt Q15759); assay: Inhibition of p38beta (unknown origin)
[23] = tested on: NHDF; assay: Induction of cell cycle arrest in human HDF cells assessed as accumulation of cells at G1 phase at 1 micromol/L incubated for 24 hrs by propidium iodide staining based flow cytometry analysis (reference value: 57.0 %); format: toxicity; conditions: 1 µM, dose 1 µmol/L; summary of the method: as §2
[24] = tested on: NHDF; assay: Induction of cell cycle arrest in human HDF cells assessed as accumulation of cells at Sub-2N phase at 1 micromol/L incubated for 72 hrs by propidium iodide staining based flow cytometry analysis (reference value: 0.7 %); format: toxicity; conditions: 1 µM, dose 1 µmol/L; summary of the method: as §2
[25] = Cytotoxicity against human HDF cells assessed as inhibition of cell growth; format: toxicity, cell-based; conditions: HDF cells (NHDF, human dermal fibroblasts); summary of the method: as §3
[26] = tested on: NCI-H460; assay: Induction of cell cycle arrest in human NCI-H460 cells assessed as accumulation of cells at >4N phase at 3 micromol/L incubated for 24 hrs by propidium iodide staining based flow cytometry analysis (reference value: 1.2 %); format: functional; conditions: dose 3 µmol/L, at 3 µM; summary of the method: as §2
[27] = tested on: NHDF; assay: Induction of cell cycle arrest in human HDF cells assessed as accumulation of cells at G1 phase at 3 micromol/L incubated for 48 hrs by propidium iodide staining based flow cytometry analysis (reference value: 72.8 %); format: toxicity; conditions: 3 µM, dose 3 µmol/L; summary of the method: as §2
[28] = molecular target: CDK1/Cyclin A (Homo sapiens, UniProt P06493); assay: Inhibition of CDK1/cyclin A (unknown origin); format: protein-complex assay
CDK1/Cyclin A, sequence (P06493 whole entry): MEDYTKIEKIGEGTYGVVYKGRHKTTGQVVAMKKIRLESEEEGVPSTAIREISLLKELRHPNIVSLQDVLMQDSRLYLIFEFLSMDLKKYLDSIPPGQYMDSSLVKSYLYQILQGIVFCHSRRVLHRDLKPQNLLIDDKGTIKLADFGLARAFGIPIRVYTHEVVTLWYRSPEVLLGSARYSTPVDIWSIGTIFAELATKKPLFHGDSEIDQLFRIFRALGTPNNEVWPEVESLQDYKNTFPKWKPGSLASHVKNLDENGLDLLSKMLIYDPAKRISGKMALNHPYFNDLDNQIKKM
CDK1/Cyclin A, sequence (P20248 whole entry, further chain): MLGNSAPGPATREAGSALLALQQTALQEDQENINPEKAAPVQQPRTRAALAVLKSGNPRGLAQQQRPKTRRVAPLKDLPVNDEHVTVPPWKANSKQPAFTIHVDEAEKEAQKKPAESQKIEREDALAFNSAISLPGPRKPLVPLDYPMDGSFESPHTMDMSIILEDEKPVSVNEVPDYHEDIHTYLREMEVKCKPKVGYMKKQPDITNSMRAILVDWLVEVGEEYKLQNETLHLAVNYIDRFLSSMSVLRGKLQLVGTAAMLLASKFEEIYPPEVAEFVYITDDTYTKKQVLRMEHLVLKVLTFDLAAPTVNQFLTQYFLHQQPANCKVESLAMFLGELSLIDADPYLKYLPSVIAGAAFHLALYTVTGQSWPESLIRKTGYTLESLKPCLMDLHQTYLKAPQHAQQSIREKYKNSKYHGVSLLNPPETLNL

Mitogen-activated protein kinase 11, sequence (Q15759 whole entry): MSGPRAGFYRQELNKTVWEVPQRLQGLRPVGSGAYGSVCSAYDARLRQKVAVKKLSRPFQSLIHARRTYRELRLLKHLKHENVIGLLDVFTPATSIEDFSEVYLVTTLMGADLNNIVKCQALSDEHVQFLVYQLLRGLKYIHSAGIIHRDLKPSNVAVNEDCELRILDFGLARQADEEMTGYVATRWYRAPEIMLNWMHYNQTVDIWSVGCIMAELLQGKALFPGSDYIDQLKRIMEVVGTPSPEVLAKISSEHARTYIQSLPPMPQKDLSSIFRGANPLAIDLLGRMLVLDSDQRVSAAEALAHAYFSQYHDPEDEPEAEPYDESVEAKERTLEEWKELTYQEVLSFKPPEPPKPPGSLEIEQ
Proto-oncogene tyrosine-protein kinase Src, sequence (P12931 2-536 limits assumed): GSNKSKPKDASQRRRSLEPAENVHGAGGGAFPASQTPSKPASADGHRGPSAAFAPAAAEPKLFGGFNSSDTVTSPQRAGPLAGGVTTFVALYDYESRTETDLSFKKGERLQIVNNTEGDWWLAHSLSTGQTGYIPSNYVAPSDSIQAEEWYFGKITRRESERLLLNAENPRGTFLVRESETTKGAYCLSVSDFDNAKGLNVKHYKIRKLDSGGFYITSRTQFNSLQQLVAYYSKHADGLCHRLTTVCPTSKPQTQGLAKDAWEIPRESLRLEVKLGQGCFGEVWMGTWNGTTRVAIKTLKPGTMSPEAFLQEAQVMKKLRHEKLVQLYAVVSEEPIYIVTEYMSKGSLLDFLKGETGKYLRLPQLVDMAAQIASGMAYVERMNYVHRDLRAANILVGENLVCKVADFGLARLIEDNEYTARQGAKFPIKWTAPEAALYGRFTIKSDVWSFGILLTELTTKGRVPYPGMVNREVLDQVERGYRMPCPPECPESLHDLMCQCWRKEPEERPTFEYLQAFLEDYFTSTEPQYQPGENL

Compound: COc1cc2ncn(-c3cc(OCc4ccccc4C(F)(F)F)c(C(N)=O)s3)c2cc1OC [GW843682X]
- Activity [1]: Active
- Activity [2]: 2.3%
- Activity [3]: 14.4%
- Activity [4]: 24.1%
- Activity [5]: 27.6%
- Activity [6]: 7.8%
- Activity [7]: 20.3%
- Activity [8]: 5.9%
- Activity [9]: 3.5%
- Activity [10]: 3.6%
- Activity [11]: 51%
- Activity [12]: 0.9%
- Activity [13]: 66.2%
- Activity [14]: 4.7%
- IC50 [15]: 0.21 µM
- Activity [16]: 6.4%
- selectivity ratio [17]: > 10
- Activity [18]: Toxic
- Activity [19]: 37.7%
- IC50 [20]: > 10 µM
- Activity [21]: 19.1%
- IC50 [22]: > 10 µM
- Activity [23]: 54.2%
- Activity [24]: 1.3%
- IC50 [25]: 6.14 µM
- Activity [26]: 6.2%
- Activity [27]: 11.3%
- IC50 [28]: > 10 µM
